Measured values taken from ChEMBL document CHEMBL1140938, “Structural requirements for a lipoamino acid in modulating the anticonvulsant activities of systemically active galanin analogues” (J Med Chem, 2009).

Assays:
Galanin receptor type 2 = target: T1, Galanin receptor type 2 (Homo sapiens, UniProt O43603); experiment: Displacement of europium labeled galanin from human recombinant GalR2 receptor by time-resolved fluorescence binding assay
T1 sequence (O43603 whole entry): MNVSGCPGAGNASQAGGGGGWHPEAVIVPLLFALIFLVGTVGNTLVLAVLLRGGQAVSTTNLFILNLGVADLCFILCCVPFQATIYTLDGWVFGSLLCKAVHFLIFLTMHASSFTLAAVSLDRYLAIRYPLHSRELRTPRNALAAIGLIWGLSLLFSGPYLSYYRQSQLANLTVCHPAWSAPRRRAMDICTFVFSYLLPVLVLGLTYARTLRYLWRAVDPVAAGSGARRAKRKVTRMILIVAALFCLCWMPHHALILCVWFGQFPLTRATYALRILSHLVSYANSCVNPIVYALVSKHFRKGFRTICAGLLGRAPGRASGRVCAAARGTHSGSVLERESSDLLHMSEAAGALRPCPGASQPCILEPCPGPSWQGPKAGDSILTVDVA
How it was run: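 Competition binding on membranes from recombinant human GalR1 or GalR2 versus 2 nM europium-labeled galanin; 90 min incubation at room temperature, four washes (50 mM Tris-HCl pH 7.5, 5 mM MgCl2), enhancement solution 30 min at room temperature, time-resolved fluorescence read. Ki from nonlinear sigmoidal variable-slope fit, one-site reversible model, tracer Kd held at 4.3 nM.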

Galanin receptor type 1 = target: T2, Galanin receptor type 1 (Homo sapiens, UniProt P47211); experiment: Displacement of europium labeled galanin from human recombinant GalR1 receptor by time-resolved fluorescence binding assay
T2 sequence (P47211 whole entry): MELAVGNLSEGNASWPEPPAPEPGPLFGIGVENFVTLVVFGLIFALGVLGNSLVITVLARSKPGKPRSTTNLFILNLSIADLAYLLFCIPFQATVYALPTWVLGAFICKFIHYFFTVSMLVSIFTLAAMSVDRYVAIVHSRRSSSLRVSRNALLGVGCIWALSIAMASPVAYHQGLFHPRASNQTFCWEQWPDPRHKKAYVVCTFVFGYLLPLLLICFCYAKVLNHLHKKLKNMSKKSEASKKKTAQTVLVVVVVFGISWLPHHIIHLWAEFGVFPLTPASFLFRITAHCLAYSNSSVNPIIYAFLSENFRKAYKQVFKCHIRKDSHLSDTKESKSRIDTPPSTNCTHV
How it was run: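 Competition binding on membranes from recombinant human GalR1 or GalR2 versus 2 nM europium-labeled galanin; 90 min incubation at room temperature, four washes (50 mM Tris-HCl pH 7.5, 5 mM MgCl2), enhancement solution 30 min at room temperature, time-resolved fluorescence read.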

[1] = Lipophilicity, log D by HPLC method; format: physicochemical
How it was run: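 HPLC retention times were measured on a linear gradient of 20% to 100% buffer B (0.1% TFA in 90% aqueous acetonitrile; A was 0.1% TFA in water) over 40 min. Five analogs were calibrated by shake flask: 400 µg peptide in 1 mL PBS shaken with an equal volume of water-saturated octanol for 24 h, aqueous phase quantified by HPLC. LogD was calculated from the linear correlation with retention time.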

logD [1] | Compound | Ki (Galanin receptor type 2) [nM] | Ki (Galanin receptor type 1) [nM]
– | CNCC(=O)N[C@@H](Cc1c[nH]c2ccccc12)C(=O)N[C@H](C(=O)N[C@@H](CC(C)C)C(=O)N[C@@H](CC(N)=O)C(=O)N[C@@H](CO)C(=O)N[C@@H](C)C(=O)NCC(=O)N[C@@H](Cc1ccc(O)cc1)C(=O)N[C@@H](CC(C)C)C(=O)N[C@@H](CC(C)C)C(=O)NCC(=O)N1CCC[C@H]1C(=O)N[C@@H](CCCCN)C(=O)N[C@@H](CCCCN)C(=O)N[C@@H](CCCCNC(=O)COCCOCCOCCOCCOC)C(=O)N[C@@H](CCCCN)C(N)=O)[C@@H](C)O | 20.5 | 0.5
0.78 | CCCCCCCC(=O)NCCCC[C@H](NC(=O)[C@H](CCCCN)NC(=O)[C@H](CCCCN)NC(=O)[C@@H]1CCCN1C(=O)CNC(=O)[C@H](CC(C)C)NC(=O)[C@H](CC(C)C)NC(=O)[C@H](Cc1ccc(O)cc1)NC(=O)CNC(=O)[C@H](C)NC(=O)[C@H](CO)NC(=O)[C@H](CC(N)=O)NC(=O)[C@H](CC(C)C)NC(=O)[C@@H](NC(=O)[C@H](Cc1c[nH]c2ccccc12)OC(=O)CNC)[C@@H](C)O)C(=O)N[C@@H](CCCCN)C(N)=O | – | –
– | CCCCCCCC(=O)NCCCC[C@H](NC(=O)[C@H](CCCCN)NC(=O)[C@H](CCCCN)NC(=O)[C@@H]1CCCN1C(=O)CNC(=O)[C@H](CC(C)C)NC(=O)[C@H](CC(C)C)NC(=O)[C@H](Cc1ccc(O)cc1)NC(=O)CNC(=O)[C@H](C)NC(=O)[C@H](CO)NC(=O)[C@H](CC(N)=O)NC(=O)[C@H](CC(C)C)NC(=O)[C@@H](NC(=O)[C@H](Cc1c[nH]c2ccccc12)NC(=O)CNC)[C@@H](C)O)C(=O)N[C@@H](CCCCN)C(N)=O | 14.9 | 0.7
– | CCCCCCCCCCCC(=O)NCCCC[C@H](NC(=O)[C@H](CCCCN)NC(=O)[C@H](CCCCN)NC(=O)[C@@H]1CCCN1C(=O)CNC(=O)[C@H](CC(C)C)NC(=O)[C@H](CC(C)C)NC(=O)[C@H](Cc1ccc(O)cc1)NC(=O)CNC(=O)[C@H](C)NC(=O)[C@H](CO)NC(=O)[C@H](CC(N)=O)NC(=O)[C@H](CC(C)C)NC(=O)[C@@H](NC(=O)[C@H](Cc1c[nH]c2ccccc12)NC(=O)CNC)[C@@H](C)O)C(=O)N[C@@H](CCCCN)C(N)=O | 16.1 | 1.4
– | CCCCCCCCCCCCCCCCCC(=O)NCCCC[C@H](NC(=O)[C@H](CCCCN)NC(=O)[C@H](CCCCN)NC(=O)[C@@H]1CCCN1C(=O)CNC(=O)[C@H](CC(C)C)NC(=O)[C@H](CC(C)C)NC(=O)[C@H](Cc1ccc(O)cc1)NC(=O)CNC(=O)[C@H](C)NC(=O)[C@H](CO)NC(=O)[C@H](CC(N)=O)NC(=O)[C@H](CC(C)C)NC(=O)[C@@H](NC(=O)[C@H](Cc1c[nH]c2ccccc12)NC(=O)CNC)[C@@H](C)O)C(=O)N[C@@H](CCCCN)C(N)=O | 15 | 4
– | CCCCCCCCCCCCCC(=O)NCCCC[C@H](NC(=O)[C@H](CCCCN)NC(=O)[C@H](CCCCN)NC(=O)[C@@H]1CCCN1C(=O)CNC(=O)[C@H](CC(C)C)NC(=O)[C@H](CC(C)C)NC(=O)[C@H](Cc1ccc(O)cc1)NC(=O)CNC(=O)[C@H](C)NC(=O)[C@H](CO)NC(=O)[C@H](CC(N)=O)NC(=O)[C@H](CC(C)C)NC(=O)[C@@H](NC(=O)[C@H](Cc1c[nH]c2ccccc12)NC(=O)CNC)[C@@H](C)O)C(=O)N[C@@H](CCCCN)C(N)=O | 18.2 | 2.6
– | CCCCCCCCCC(=O)NCCCC[C@H](NC(=O)[C@H](CCCCN)NC(=O)[C@H](CCCCN)NC(=O)[C@@H]1CCCN1C(=O)CNC(=O)[C@H](CC(C)C)NC(=O)[C@H](CC(C)C)NC(=O)[C@H](Cc1ccc(O)cc1)NC(=O)CNC(=O)[C@H](C)NC(=O)[C@H](CO)NC(=O)[C@H](CC(N)=O)NC(=O)[C@H](CC(C)C)NC(=O)[C@@H](NC(=O)[C@H](Cc1c[nH]c2ccccc12)NC(=O)CNC)[C@@H](C)O)C(=O)N[C@@H](CCCCN)C(N)=O | 14.4 | 1.3
1.35 | CCCCCCCCCCCCCCCCCC(=O)NCCCC[C@H](NC(=O)[C@H](CCCCN)NC(=O)[C@H](CCCCN)NC(=O)[C@@H]1CCCN1C(=O)CNC(=O)[C@H](CC(C)C)NC(=O)[C@H](CC(C)C)NC(=O)[C@H](Cc1ccc(O)cc1)NC(=O)CNC(=O)[C@H](C)NC(=O)[C@H](CO)NC(=O)[C@H](CC(N)=O)NC(=O)[C@H](CC(C)C)NC(=O)[C@@H](NC(=O)[C@H](Cc1c[nH]c2ccccc12)OC(=O)CNC)[C@@H](C)O)C(=O)N[C@@H](CCCCN)C(N)=O | – | –
